The results in this text go back to ChEMBL document CHEMBL1649282, “OXA-143, a novel carbapenem-hydrolyzing class D beta-lactamase in Acinetobacter baumannii” (2009).

Converted amounts (≈) assume the structure as drawn. Bounds are passed on as bounds.

As usually defined, the MIC is the smallest concentration in the dilution series that meets the test's criterion for growth inhibition.

Format in all cases: functional
The subject of test [1] is Acinetobacter baumannii. Kind of test: Antimicrobial activity against Acinetobacter baumannii […] by Etest method. In outline: (§1)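 Etest MICs were read following the manufacturer's instructions. A. baumannii 135040 is a blood-culture clinical isolate from a Brazilian ICU (2004); A. baumannii ATCC 19606 served as the reference strain.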
Test [2] has as its system Acinetobacter baumannii. Kind of test: Antimicrobial activity against Acinetobacter baumannii ATCC 19606 harboring plasmid PH98 by Etest method. Particulars: ATCC 19606 = CIP 70.34 = JCM 6841. The essentials: (§2)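 MICs of β-lactams determined by Etest following the manufacturer's instructions. Reference strains A. baumannii ATCC 19606 and E. coli TOP10 were tested alongside transformants carrying the cloned blaOXA-143: ATCC 19606 with pPH98 and TOP10 with pPH-1. For pPH-1 constructs, TOP10 transformants were selected on 50 μg/ml amoxicillin plus 30 μg/ml kanamycin.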

Test [3] relates to Acinetobacter baumannii. Kind of test: Antimicrobial activity against Acinetobacter baumannii ATCC 19606 by Etest method. Particulars: ATCC 19606 = CIP 70.34 = JCM 6841. The essentials:
as §2

Test [4] deals with Escherichia coli. Kind of test: Antimicrobial activity against Escherichia coli TOP10 harboring plasmid PH1 by Etest method. The essentials:
as §2

The test system of test [5] is Escherichia coli. Kind of test: Antimicrobial activity against Escherichia coli TOP10 by Etest method. The essentials:
as §2

The subject of test [6] is Acinetobacter baumannii. Kind of test: Antimicrobial activity against Acinetobacter baumannii […] by Etest method in presence of 4 ug/ml beta-lactamase inhibitor clavulanic acid. In outline: as §1
Test [7] relates to Acinetobacter baumannii. The test can be described thus: Antimicrobial activity against Acinetobacter baumannii ATCC 19606 harboring plasmid PH98 by Etest method in presence of 4 ug/ml beta-lactamase inhibitor clavulanic acid. To be noted: ATCC 19606 = CIP 70.34 = JCM 6841. The essentials: as §2
In test [8] the test system is Acinetobacter baumannii. Kind of test: Antimicrobial activity against Acinetobacter baumannii ATCC 19606 by Etest method in presence of 4 ug/ml beta-lactamase inhibitor clavulanic acid. Particulars: ATCC 19606 = CIP 70.34 = JCM 6841. The essentials: as §1
Test [9] concerns Escherichia coli. The test can be described thus: Antimicrobial activity against Escherichia coli TOP10 harboring plasmid PH1 by Etest method in presence of 4 ug/ml beta-lactamase inhibitor clavulanic acid. In outline:
as §2

Test [10] deals with Escherichia coli. The test can be described thus: Antimicrobial activity against Escherichia coli TOP10 by Etest method in presence of 4 ug/ml beta-lactamase inhibitor clavulanic acid. In outline:
(§3)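 Susceptibility was read by Etest, following the manufacturer's instructions. E. coli TOP10 without plasmid served as the reference host strain.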

Test [11] concerns Acinetobacter baumannii. The test can be described thus: Antimicrobial activity against Acinetobacter baumannii […] by Etest method in presence of 4 ug/ml beta-lactamase inhibitor Tazobactam. In outline: as §1
Test [12] deals with Acinetobacter baumannii. Kind of test: Antimicrobial activity against Acinetobacter baumannii ATCC 19606 harboring plasmid PH98 by Etest method in presence of 4 ug/ml beta-lactamase inhibitor Tazobactam. To be noted: ATCC 19606 = CIP 70.34 = JCM 6841. The essentials: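 Susceptibility by Etest, run according to the manufacturer's instructions. The recipient strain is A. baumannii ATCC 19606 carrying recombinant plasmid pPH98. The same strain without the plasmid served as the reference. MICs for this strain were also determined by agar dilution following CLSI guidelines.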

Test [13] relates to Acinetobacter baumannii. The test can be described thus: Antimicrobial activity against Acinetobacter baumannii ATCC 19606 by Etest method in presence of 4 ug/ml beta-lactamase inhibitor Tazobactam. Particulars: ATCC 19606 = CIP 70.34 = JCM 6841. The essentials: as §1
In test [14] the test system is Escherichia coli. The test can be described thus: Antimicrobial activity against Escherichia coli TOP10 harboring plasmid PH1 by Etest method in presence of 4 ug/ml beta-lactamase inhibitor Tazobactam. The essentials: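 Susceptibility was read by Etest, following the manufacturer's instructions. The test strain was E. coli TOP10 carrying recombinant plasmid pPH-1, which expresses blaOXA-143 from A. baumannii clinical isolate 135040 at a high level. The gene was introduced by Zero Blunt TOPO cloning, and transformants were selected on 50 μg/ml amoxicillin plus 30 μg/ml kanamycin.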

For test [15], the system named is Escherichia coli. The test can be described thus: Antimicrobial activity against Escherichia coli TOP10 by Etest method in presence of 4 ug/ml beta-lactamase inhibitor Tazobactam. The essentials: as §3

For the molecule `CO/N=C(\C(=O)N[C@@H]1C(=O)N2C(C(=O)O)=C(COC(C)=O)CS[C@H]12)c1csc(N)n1` [CEFOTAXIME], the minimum inhibitory concentration (MIC) is over 256 µg/mL against Acinetobacter baumannii [1]; 16 µg/mL (≈ 35.1 µM) against Acinetobacter baumannii [2]; 8 µg/mL (≈ 17.6 µM) in the test on Acinetobacter baumannii [3]; 0.12 µg/mL (≈ 0.263 µM) with Escherichia coli [4]; 0.12 µg/mL (≈ 0.263 µM) in the test on Escherichia coli [5].
Regarding `CC1(C)S[C@@H]2[C@H](NC(=O)[C@H](N)c3ccc(O)cc3)C(=O)N2[C@H]1C(=O)O` [AMOXICILLIN], the MIC against Acinetobacter baumannii [1] was over 256 µg/mL; in the test with Acinetobacter baumannii [6] it was over 256 µg/mL; against Acinetobacter baumannii [2], over 256 µg/mL; in the test with Acinetobacter baumannii [7], over 256 µg/mL; against Acinetobacter baumannii [3], 32 µg/mL (≈ 87.6 µM); in the test with Acinetobacter baumannii [8], 8 µg/mL. The MIC against Escherichia coli [4] is over 512 µg/mL; in the test on Escherichia coli [9], over 512 µg/mL; in the test on Escherichia coli [5], 4 µg/mL (≈ 10.9 µM); in the test with Escherichia coli [10], 4 µg/mL.
Take `CC1(C)S[C@@H]2[C@H](NC(=O)[C@H](C(=O)O)c3ccsc3)C(=O)N2[C@H]1C(=O)O` [TICARCILLIN]: the MIC in the test on Acinetobacter baumannii [1] is over 256 µg/mL; in the test with Acinetobacter baumannii [2], over 256 µg/mL; against Acinetobacter baumannii [3] it was 4 µg/mL (≈ 10.4 µM); in the test on Escherichia coli [4], 128 µg/mL (≈ 333 µM); in the test with Escherichia coli [5], 4 µg/mL (≈ 10.4 µM).
As to `CO/N=C(\C(=O)N[C@@H]1C(=O)N2C(C(=O)[O-])=C(C[N+]3(C)CCCC3)CS[C@H]12)c1csc(N)n1` [CEFEPIME], the MIC with Acinetobacter baumannii [1] worked out at 4 µg/mL (≈ 8.32 µM); in the test on Acinetobacter baumannii [2], 2 µg/mL (≈ 4.16 µM); against Acinetobacter baumannii [3] it was 1 µg/mL (≈ 2.08 µM); with Escherichia coli [4], 0.12 µg/mL (≈ 0.25 µM).
Take `C[C@@H](O)[C@H]1C(=O)N2C(C(=O)O)=C(S[C@@H]3CN[C@H](C(=O)N(C)C)C3)[C@H](C)[C@H]12` [MEROPENEM]: the MIC is over 32 µg/mL in the test with Acinetobacter baumannii [1]; 32 µg/mL (≈ 83.4 µM) in the test on Acinetobacter baumannii [2]; 0.19 µg/mL (≈ 0.495 µM) against Acinetobacter baumannii [3]; 2 µg/mL (≈ 5.22 µM) in the test on Escherichia coli [4]; 0.12 µg/mL (≈ 0.313 µM) with Escherichia coli [5].
For `C[C@@H](O)[C@H]1C(=O)N2C(C(=O)O)=C(SCCNC=N)C[C@H]12` [IMIPENEM ANHYDROUS], the minimal inhibitory concentration (MIC) with Acinetobacter baumannii [1] is over 32 µg/mL; against Acinetobacter baumannii [2], 32 µg/mL (≈ 107 µM); against Acinetobacter baumannii [3], 0.19 µg/mL (≈ 0.635 µM); in the test with Escherichia coli [4] it was 2 µg/mL (≈ 6.68 µM).
As for `CC(C)(O/N=C(\C(=O)N[C@@H]1C(=O)N2C(C(=O)[O-])=C(C[n+]3ccccc3)CS[C@H]12)c1csc(N)n1)C(=O)O` [CEFTAZIDIME], the minimal inhibitory concentration (MIC) against Acinetobacter baumannii [1] was found to be 256 µg/mL (≈ 468 µM); in the test on Acinetobacter baumannii [2] it was 2 µg/mL (≈ 3.66 µM); in the test with Acinetobacter baumannii [3], 2 µg/mL (≈ 3.66 µM); in the test on Escherichia coli [4], 0.12 µg/mL (≈ 0.22 µM); against Escherichia coli [5] it was 0.06 µg/mL (≈ 0.11 µM).
On to `CCN1CCN(C(=O)N[C@@H](C(=O)N[C@@H]2C(=O)N3[C@@H]2SC(C)(C)[C@@H]3C(=O)O)c2ccccc2)C(=O)C1=O` [PIPERACILLIN], for which the minimum inhibitory concentration (MIC) in the test on Acinetobacter baumannii [1] was over 256 µg/mL; in the test on Acinetobacter baumannii [11], over 256 µg/mL; with Acinetobacter baumannii [2], 16 µg/mL (≈ 30.9 µM); with Acinetobacter baumannii [12] it was 8 µg/mL; against Acinetobacter baumannii [3], 4 µg/mL (≈ 7.73 µM); in the test with Acinetobacter baumannii [13], 4 µg/mL. The minimum inhibitory concentration (MIC) against Escherichia coli [4] is 8 µg/mL (≈ 15.5 µM); in the test on Escherichia coli [14], 2 µg/mL; against Escherichia coli [5], 1 µg/mL (≈ 1.93 µM); in the test on Escherichia coli [15] it was 0.5 µg/mL.
